The source made the active and inactive calls. The calls are words filed in the database; no cut-off is given here.
What was measured:
[1] = target: T1, Signal transducer and activator of transcription 3 (Mus musculus, UniProt P42227); assay: Inhibition of STAT3 in mouse NIH3T3/vSrc nuclear extract assessed as disruption of the Stat3-DNA complex pre-incubated for 30 mins by EMSA analysis
Outline: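 NIH3T3/vSrc nuclear extracts were pre-incubated with a range of compound concentrations for 30 min at room temperature. They were then incubated with 32P-labelled hSIE probe (c-fos m67 variant) for 30 min at 30 °C and resolved by EMSA. Stat3 DNA-binding bands were quantified as percent of control, and IC50 was derived from those plots.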

[2] = target: T2, Signal transducer and activator of transcription 3 (Homo sapiens, UniProt P40763); assay: Inhibition of STAT3 using fluorescent probe 5-carboxyfluorescein-GpYLPQTV-NH2 after 15 mins by fluorescence polarisation assay
T2 sequence (P40763 whole entry): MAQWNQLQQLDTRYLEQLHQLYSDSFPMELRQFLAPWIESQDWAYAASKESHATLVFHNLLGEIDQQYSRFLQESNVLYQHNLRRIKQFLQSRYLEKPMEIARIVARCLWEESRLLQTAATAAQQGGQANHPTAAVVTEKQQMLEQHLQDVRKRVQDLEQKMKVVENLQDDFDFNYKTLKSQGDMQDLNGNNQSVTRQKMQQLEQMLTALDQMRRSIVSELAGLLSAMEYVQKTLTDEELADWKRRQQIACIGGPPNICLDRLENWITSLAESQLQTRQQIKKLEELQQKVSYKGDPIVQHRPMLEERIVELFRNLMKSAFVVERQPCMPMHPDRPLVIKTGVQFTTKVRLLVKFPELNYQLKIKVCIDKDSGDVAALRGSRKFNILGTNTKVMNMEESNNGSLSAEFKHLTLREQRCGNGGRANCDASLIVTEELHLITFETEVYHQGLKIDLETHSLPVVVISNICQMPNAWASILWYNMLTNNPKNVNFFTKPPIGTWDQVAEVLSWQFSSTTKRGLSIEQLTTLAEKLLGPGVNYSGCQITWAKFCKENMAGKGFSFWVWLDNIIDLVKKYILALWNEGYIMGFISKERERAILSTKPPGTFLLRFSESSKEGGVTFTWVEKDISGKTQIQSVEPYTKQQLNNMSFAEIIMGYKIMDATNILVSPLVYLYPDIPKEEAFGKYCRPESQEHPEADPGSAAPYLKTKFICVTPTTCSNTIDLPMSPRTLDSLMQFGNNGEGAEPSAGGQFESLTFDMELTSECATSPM

[3] = target: T2, Signal transducer and activator of transcription 3; assay: Inhibition of STAT3 phosphorylation in human MDA468 cells at 100 uM after 24 hrs by Western blotting; format: cell-based; details: MDA-MB-468
Outline: (§1)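 Intact MDA-468 or JJN3 cells were treated for 24 h, with DMSO as the untreated control. Cells were lysed in Tris-HCl/EDTA/1% NP-40/150 mM NaCl for 30 min on ice, freeze-thawed once at −80 °C and centrifuged at 12000g for 15 min. Whole-cell lysates were run on 6.5–15% SDS-PAGE and immunoblotted for pY705Stat3 and total Stat3.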

[4] = target: T2, Signal transducer and activator of transcription 3; assay: Inhibition of STAT3 phosphorylation in human JJN-3 cells at 100 uM after 24 hrs by Western blotting; format: cell-based; outline: as §1
[5] = target: T1, Signal transducer and activator of transcription 3; assay: Inhibition of mouse STAT3 SH2 domain using fluorescent probe 5-carboxyfluorescein-GpYLPQTV-NH2 after 30 mins by fluorescence polarisation assay
[6] = Inhibition of mouse STAT5 using fluorescent probe 5-carboxyfluorescein-GpYLPQTV-NH2 after 30 mins by fluorescence polarisation assay
[7] = target: T3, Signal transducer and activator of transcription 1 (Mus musculus, UniProt P42225); assay: Inhibition of mouse STAT1 using fluorescent probe 5-carboxyfluorescein-GpYLPQTV-NH2 after 30 mins by fluorescence polarisation assay
T3 sequence (P42225 whole entry): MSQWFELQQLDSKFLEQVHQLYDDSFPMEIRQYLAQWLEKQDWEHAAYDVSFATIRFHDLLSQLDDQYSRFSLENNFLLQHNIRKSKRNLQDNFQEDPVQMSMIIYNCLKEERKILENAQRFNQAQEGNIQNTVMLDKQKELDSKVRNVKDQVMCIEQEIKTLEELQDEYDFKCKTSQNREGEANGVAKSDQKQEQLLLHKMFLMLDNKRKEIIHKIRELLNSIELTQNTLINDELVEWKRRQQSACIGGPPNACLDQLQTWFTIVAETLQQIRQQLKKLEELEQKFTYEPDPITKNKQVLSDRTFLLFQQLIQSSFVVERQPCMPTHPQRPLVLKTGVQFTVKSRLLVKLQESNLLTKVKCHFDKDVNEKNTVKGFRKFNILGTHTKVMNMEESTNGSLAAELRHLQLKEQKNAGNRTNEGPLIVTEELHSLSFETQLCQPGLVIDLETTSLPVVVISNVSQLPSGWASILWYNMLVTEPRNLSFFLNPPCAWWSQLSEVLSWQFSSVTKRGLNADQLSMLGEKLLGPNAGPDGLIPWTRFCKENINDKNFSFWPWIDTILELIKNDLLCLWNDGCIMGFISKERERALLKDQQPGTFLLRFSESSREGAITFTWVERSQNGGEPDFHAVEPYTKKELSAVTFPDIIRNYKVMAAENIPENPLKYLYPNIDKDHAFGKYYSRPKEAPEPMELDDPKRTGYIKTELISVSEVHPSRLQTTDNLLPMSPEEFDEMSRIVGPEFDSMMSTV

[8] = Cytotoxicity against human JJN-3 cells after 72 hrs by MTS assay; format: functional, cell-based; details: JJN-3, 72 h
[9] = Solubility of the compound in water; format: physicochemical; details: buffer
[10] = target: T2, Signal transducer and activator of transcription 3; details: MDA-MB-468, 20 uM
[11] = target: T2, Signal transducer and activator of transcription 3; details: JJN-3, 20 uM
[12] = target: T2, Signal transducer and activator of transcription 3; details: MDA-MB-468, 20 uM; remark: listed apart in the source
[13] = target: T2, Signal transducer and activator of transcription 3; details: MDA-MB-468, 20 uM; remark: listed apart in the source
[14] = target: T2, Signal transducer and activator of transcription 3; details: MDA-MB-468, 20 uM; remark: listed apart in the source
[15] = target: T2, Signal transducer and activator of transcription 3; details: JJN3, 20 uM
[16] = target: T2, Signal transducer and activator of transcription 3; details: JJN3, 20 uM; remark: listed apart in the source
[17] = target: T2, Signal transducer and activator of transcription 3; details: JJN3, 20 uM; remark: listed apart in the source
[18] = Cytotoxicity against human MDA468 cells after 72 hrs by MTS assay; format: functional, cell-based; details: MDA-MB-468, 72 h
DU-145 = assay: Cytotoxicity against human DU145 cells after 72 hrs by MTS assay; format: functional, cell-based; details: DU-145, 72 h
[19] = Lipophilicity, log P of the compound; format: physicochemical; details: octanol/water

T1 sequence (P42227 whole entry): as the sequence (P40763 whole entry) above, with E760D counted along it

For `CN(CC(=O)N(Cc1ccc(C2CCCCC2)cc1)c1ccc(C(=O)O)c(O)c1)S(=O)(=O)c1cn(C)cn1`, the IC50 [1] was over 300 µM and the Ki [2] was over 100 µM.
With `Cc1ccc(S(=O)(=O)N(C)CC(=O)N(Cc2ccc(C3CCCCC3)cc2)c2ccc(C(=O)O)c(O)c2)cc1` the inhibition [3] was “Active”, the inhibition [4] was “Active” and the Ki [5] was 15 µM. It also gave a Ki [6] of over 25 µM and a Ki [7] of over 25 µM.
`CN(CC(=O)N(Cc1ccc(C2CCCCC2)cc1)c1ccc(C(=O)O)c(O)c1)S(=O)(=O)c1ccc(F)cc1` showed an IC50 [1] of over 300 µM.
Work on `COc1ccc(S(=O)(=O)N(C)CC(=O)N(Cc2ccc(C3CCCCC3)cc2)c2ccc(C(=O)O)c(O)c2)cc1` yielded an IC50 [1] of 67.4 µM.
With `CN(CC(=O)N(Cc1ccc(C2CCCCC2)cc1)c1ccc(C(=O)O)c(O)c1)S(=O)(=O)c1c(F)c(F)c(F)c(F)c1F` the EC50 [8] was 16.7 µM, the solubility [9] was “soluble” and the inhibition [10] was “Active”. For the same compound, the inhibition [11] was “Active”, the inhibition [12] was “Active” and the inhibition [13] was “Active”. The inhibition [14] was “Active”, the inhibition [15] was “Active” and the inhibition [16] was “Active”. For the same compound, the inhibition [17] was “Active”.
`CN(CC(=O)N(Cc1ccc(C2CCCCC2)cc1)c1ccc(C(=O)O)c(O)c1)S(=O)(=O)c1ccc(-c2ccccc2)cc1` gave an IC50 [1] of 65.4 µM and a Ki [2] of 6.2 µM.
`CN(CC(=O)N(Cc1ccc(C2CCCCC2)cc1)c1ccc(C(=O)O)c(O)c1)S(=O)(=O)c1cccc2ccccc12` gave an EC50 [18] of 46.5 µM, an EC50 (DU-145) of 74.5 µM and an EC50 [8] of 106 µM. The logP [19] was 5.95 and the solubility [9] was “Insoluble”.

From ChEMBL document CHEMBL1828629, “Identification of a non-phosphorylated, cell permeable, small molecule ligand for the Stat3 SH2 domain” (Bioorg Med Chem Lett, 2011)
